Tests used:
[1] = Inhibition of [methyl-14C]choline uptake in human HepG2 cells at 10 uM incubated for 10 mins followed by removal of medium containing compound and subsequent addition of [methyl-14C]choline measured after 5 mins relative to control; format: functional; settings: HepG2, 10 min
In short: (§1)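 Cells at 200,000/well were incubated for 10 min at 37 °C in medium with or without CKα1 inhibitor. The medium was then removed and cells were exposed to [methyl-¹⁴C]choline (31 Ci/mol) for 5 min at 37 °C. Uptake was stopped by aspiration and two ice-cold PBS washes containing choline. Inhibition is expressed as % of untreated control.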

[2] = Inhibition of [methyl-14C]choline uptake in human HT-29 cells at 10 uM incubated for 10 mins followed by removal of medium containing compound and subsequent addition of [methyl-14C]choline measured after 5 mins relative to control; format: functional; settings: HT-29, 10 min; in short: as §1
[3] = Inhibition of [methyl-14C]choline uptake in human HepG2 cells at 30 uM incubated for 10 mins followed by removal of medium containing compound and subsequent addition of [methyl-14C]choline measured after 5 mins relative to control; format: functional; settings: HepG2, 10 min; in short: as §1
[4] = Inhibition of [methyl-14C]choline uptake in human HT-29 cells at 30 uM incubated for 10 mins followed by removal of medium containing compound and subsequent addition of [methyl-14C]choline measured after 5 mins relative to control; format: functional; settings: HT-29, 10 min; in short: as §1
RS4-11 [5] = assay: Antiproliferative activity against human RS4-11 cells assessed as inhibition of cell proliferation incubated for 72 hrs by MTT assay; format: functional
In short: (§2)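 Cells seeded at 8 × 10³/well and held 18 h at 37 °C, 5% CO₂. Medium then replaced with compound at several concentrations for 72 h at 37 °C, followed by MTT viability read-out. GI50 is taken against cells given the maximum DMSO (0.25%), which is set as 100% viability. Dose-response curves come from at least three independent experiments run in triplicate and are reported as mean ± SE.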

HT-29 [6] = assay: Antiproliferative activity against human HT-29 cells assessed as inhibition of cell proliferation incubated for 72 hrs by MTT assay; format: functional; in short: as §2
CCRF-CEM [7] = assay: Antiproliferative activity against human CCRF-CEM cells assessed as inhibition of cell proliferation incubated for 72 hrs by MTT assay; format: functional; in short: as §2
HeLa [8] = assay: Antiproliferative activity against human HeLa cells assessed as inhibition of cell proliferation incubated for 72 hrs by MTT assay; format: functional; in short: as §2
Choline kinase alpha [9] = target: T1, Choline kinase alpha (Homo sapiens, UniProt P35790); assay: (§3) Inhibition of human CKalpha1 assessed as reduction in 14C incorporation from [methyl-14C]choline to phosphatidylcholine at 10 uM using [methyl-14C]choline as substrate preincubated for 5 mins in presence of ATP and MgCl2 followed by substrate addition and measured after 10 mins by liquid scintillation counting method relative to control; settings: time 15.0 min
In short: (§4)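 Purified human CKα1 (20 ng) in 100 mM Tris pH 8.5 with 10 mM MgCl₂ and 10 mM ATP, DMSO ≤0.1%, was preincubated 5 min at 37 °C. Reaction was started with 1 mM [methyl-¹⁴C]choline (4500 dpm/nmol), run 10 min at 37 °C and stopped in boiling water. Product was separated by silica TLC, scraped and scintillation-counted against DMSO controls. At least three experiments were run; IC50 was obtained from sigmoidal dose-response fits.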
Target sequence in this assay (P35790 whole entry, looked up): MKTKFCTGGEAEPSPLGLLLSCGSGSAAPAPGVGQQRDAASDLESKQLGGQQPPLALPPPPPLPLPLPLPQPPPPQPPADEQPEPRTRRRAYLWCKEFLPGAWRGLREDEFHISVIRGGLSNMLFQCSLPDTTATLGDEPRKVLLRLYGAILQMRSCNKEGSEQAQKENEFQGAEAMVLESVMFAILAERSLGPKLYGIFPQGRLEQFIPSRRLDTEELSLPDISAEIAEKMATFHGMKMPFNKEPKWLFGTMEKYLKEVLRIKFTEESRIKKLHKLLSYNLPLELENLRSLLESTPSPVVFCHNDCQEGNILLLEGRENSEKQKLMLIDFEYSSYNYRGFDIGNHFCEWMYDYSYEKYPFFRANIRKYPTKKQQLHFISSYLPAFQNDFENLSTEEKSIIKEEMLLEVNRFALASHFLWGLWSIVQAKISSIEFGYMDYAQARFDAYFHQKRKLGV

Choline kinase alpha [10] = target: T1, Choline kinase alpha; assay: Binding affinity to human CKalpha1 assessed as dissociation constant by spectroflurometry
In short: (§5)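 Purified human CK (cloned as reported earlier) at 1 µM was titrated with compound in 25 mM Tris, 150 mM NaCl, pH 7.5 at 25 °C. Compound ranges were 0.1–10 µM for CKα1 and 0.5–200 µM for CKβ. Tryptophan quenching was read with excitation at 280 nm, emission 300–400 nm and 5 nm slits. DMSO-matched controls were run, and Kd was fitted to a single-site model. Results are given as mean ± SD.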
Target sequence in this assay (P35790 whole entry): as the sequence (P35790 whole entry, looked up) above

Homo sapiens = organism: Homo sapiens; assay: Selectivity index, ratio of Kd for human CKbeta to Kd for human CKalpha1
Choline kinase alpha [11] = target: T1, Choline kinase alpha; assay: as §3, with “at 50” for “at 10”; settings: time 15.0 min; in short: as §4
Target sequence in this assay (P35790 whole entry, looked up): as above

[12] = target: Choline/ethanolamine kinase (Homo sapiens, UniProt Q9Y259); assay: Binding affinity to human CKbeta assessed as dissociation constant by spectroflurometry; in short: as §5
Choline kinase alpha [13] = target: T1, Choline kinase alpha; assay: as §3, with “at 30” for “at 10”; settings: time 15.0 min; in short: as §4
Target sequence in this assay (P35790 whole entry, looked up): as above

HeLa [14] = assay: Antiproliferative activity against human HeLa cells assessed as inhibition of cell proliferation; format: functional; in short: as §2
HT-29 [15] = assay: Antiproliferative activity against human HT-29 cells assessed as inhibition of cell proliferation; format: functional; in short: as §2
RS4-11 [16] = assay: Antiproliferative activity against human RS4-11 cells assessed as inhibition of cell proliferation; format: functional; in short: as §2
CCRF-CEM [17] = assay: Antiproliferative activity against human CCRF-CEM cells assessed as inhibition of cell proliferation; format: functional; in short: as §2
Choline kinase alpha [18] = target: T1, Choline kinase alpha; assay: as §3, with “[…]” for “phosphatidylcholine at 10 uM”; in short: as §4
Target sequence in this assay (P35790 whole entry): as the sequence (P35790 whole entry, looked up) above

Sequence of Choline/ethanolamine kinase (Q9Y259 whole entry): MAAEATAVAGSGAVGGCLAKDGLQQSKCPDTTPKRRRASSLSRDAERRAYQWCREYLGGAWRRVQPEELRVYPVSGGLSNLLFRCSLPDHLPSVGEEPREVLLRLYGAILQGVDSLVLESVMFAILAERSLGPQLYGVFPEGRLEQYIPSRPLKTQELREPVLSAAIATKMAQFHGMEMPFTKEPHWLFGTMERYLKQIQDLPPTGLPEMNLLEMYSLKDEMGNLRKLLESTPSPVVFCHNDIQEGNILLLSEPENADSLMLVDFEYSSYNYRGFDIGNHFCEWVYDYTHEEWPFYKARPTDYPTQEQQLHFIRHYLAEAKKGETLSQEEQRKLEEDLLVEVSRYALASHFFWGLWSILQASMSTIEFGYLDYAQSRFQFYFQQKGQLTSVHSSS

| GI50 (RS4-11 [5]) [nM] | GI50 (HT-29 [6]) [µM] | GI50 (CCRF-CEM [7]) [µM] | GI50 (HeLa [8]) [µM] | inhibition (Choline kinase alpha [9]) [%] | Kd (Choline kinase alpha [10]) [µM] | inhibition (Choline kinase alpha [13]) [%] | Structure (SMILES) | other results |
| --- | --- | --- | --- | --- | --- | --- | --- | --- |
| 30 | 4.6 | 0.56 | 16.2 | 35.8 | 0.4 | 27.5 | Clc1ccc2c(N3CCCCCC3)cc[n+](Cc3ccccc3)c2c1 | Ratio (Homo sapiens): 83; inhibition (Choline kinase alpha [11]): 38.7%; Kd [12]: 33 µM |
| – | – | – | – | – | – | – | CN(C)c1cc[n+](Cc2ccc(CCCCc3ccc(C[n+]4ccc(N(C)C)cc4)cc3)cc2)cc1 | GI50 (HeLa [14]): 1900 nM; GI50 (HT-29 [15]): 1900 nM; GI50 (RS4-11 [16]): 1000 nM; GI50 (CCRF-CEM [17]): 210 nM |
| 7900 | 11.2 | 18 | 23.2 | 25.4 | – | 33.5 | CN(C)c1cc[n+](Cc2ccc(C(F)(F)F)cc2)cc1 | inhibition at 10 µM [1]: 11.7%; inhibition at 10 µM [2]: 14.3%; inhibition at 30 µM [3]: 16.9%; inhibition at 30 µM [4]: 22.7% |
| 50 | 0.04 | 0.04 | 0.28 | 36.9 | – | 46.3 | Clc1ccc2c(N3CCCC3)cc[n+](Cc3ccc(-c4ccccc4)cc3)c2c1 | – |
| 3000 | 4.5 | 2.2 | 16.3 | 23.1 | 0.89 | 28.4 | CN(c1ccccc1)c1cc[n+](Cc2ccccc2)c2cc(Cl)ccc12 | Ratio (Homo sapiens): 41; inhibition (Choline kinase alpha [11]): 18.6%; Kd [12]: 36 µM |
| 3200 | 5.4 | 4.6 | 4.7 | 34.7 | – | 52.7 | FC(F)(F)c1ccc(C[n+]2ccc(N3CCCCCC3)c3ccc(Cl)cc32)cc1 | – |
| 8300 | 38 | 5.3 | 66 | 11.1 | 24 | 19.6 | c1ccc(C[n+]2ccc(N3CCCC3)cc2)cc1 | inhibition (Choline kinase alpha [11]): 27.8% |
| 1300 | 1.3 | 2 | 2.6 | 10.4 | – | 14.5 | CN(c1ccc(Cl)cc1)c1cc[n+](Cc2ccc(C(F)(F)F)cc2)c2cc(Cl)ccc12 | – |
| 7600 | 8.1 | 12 | 42.1 | – | – | – | FC(F)(F)c1ccc(C[n+]2ccc(N3CCCC3)cc2)cc1 | – |
| 140 | 0.23 | 0.3 | 0.91 | – | – | – | CN(c1ccc(Cl)cc1)c1cc[n+](Cc2ccc(-c3ccccc3)cc2)cc1 | inhibition at 10 µM [1]: 83.3%; inhibition at 10 µM [2]: 78.4%; inhibition at 30 µM [3]: 94.8%; inhibition at 30 µM [4]: 95% |
| 12800 | 17.5 | 8.6 | 14.8 | – | – | – | c1ccc(-c2ccc(C[n+]3ccc(N4CCCCCC4)c4ccccc43)cc2)cc1 | – |
| 1400 | 0.85 | 1.7 | 1.7 | 38.6 | 0.185 | 76 | CN(c1ccccc1)c1cc[n+](Cc2ccc(-c3ccccc3)cc2)c2cc(Cl)ccc12 | Ratio (Homo sapiens): 108; inhibition at 10 µM [1]: 87.2%; IC50 (Choline kinase alpha [18]): 12.6 µM; inhibition at 10 µM [2]: 85.5%; inhibition at 30 µM [3]: 94.8%; Kd [12]: 20 µM; inhibition at 30 µM [4]: 93.3% |
| 30300 | > 100 | 54.3 | 44.2 | – | 14 | 37.2 | CN(C)c1cc[n+](Cc2ccccc2)cc1 | – |
| 1000 | 12.9 | 3 | 15 | – | – | 24.9 | FC(F)(F)c1ccc(C[n+]2ccc(N3CCCC3)c3ccc(Cl)cc32)cc1 | – |
| – | – | – | – | – | 35 | – | CN(C)c1ccncc1 | – |
| – | – | – | – | – | 82 | – | CN(c1ccccc1)c1ccnc2cc(Cl)ccc12 | – |
| 1230 | 4.1 | 3.4 | 19.6 | 31.5 | – | 35 | Clc1ccc2c(N3CCCC3)cc[n+](Cc3ccccc3)c2c1 | – |
| – | – | – | – | – | 45 | – | Clc1ccc2c(N3CCCCCC3)ccnc2c1 | – |
| – | – | – | – | – | – | – | CN(c1ccccc1)c1cc[n+](Cc2ccc(-c3ccc(C[n+]4ccc(N(C)c5ccccc5)c5ccc(Cl)cc54)cc3)cc2)c2cc(Cl)ccc12 | GI50 (HeLa [14]): 830 nM; GI50 (HT-29 [15]): 400 nM; GI50 (RS4-11 [16]): 170 nM; GI50 (CCRF-CEM [17]): 610 nM |
| 2700 | 3 | 2.1 | 2.1 | – | – | – | CN(c1ccccc1)c1cc[n+](Cc2ccc(C(F)(F)F)cc2)c2cc(Cl)ccc12 | – |
| 220 | 0.16 | 0.18 | 0.95 | – | 0.67 | 28 | c1ccc(-c2ccc(C[n+]3ccc(N4CCCC4)cc3)cc2)cc1 | inhibition at 10 µM [1]: 70.3%; inhibition at 10 µM [2]: 56.7%; inhibition at 30 µM [3]: 84.3%; inhibition at 30 µM [4]: 79.5% |
| 830 | 0.29 | 0.43 | 0.74 | 18.9 | 1.7 | 26.4 | CN(C)c1cc[n+](Cc2ccc(-c3ccccc3)cc2)cc1 | – |

| Structure (SMILES) | GI50 (RS4-11 [5]) [nM] | GI50 (HT-29 [6]) [µM] | GI50 (CCRF-CEM [7]) [µM] | GI50 (HeLa [8]) [µM] | inhibition (Choline kinase alpha [9]) [%] | Kd (Choline kinase alpha [10]) [µM] | inhibition (Choline kinase alpha [13]) [%] | other results |
| --- | --- | --- | --- | --- | --- | --- | --- | --- |
| OC1C[N+]2(Cc3ccc(C(F)(F)F)cc3)CCC1CC2 (stereo unspecified) | > 100000 | > 100 | > 100 | 82.3 | – | – | – | inhibition at 10 µM [1]: 14.3%; inhibition at 10 µM [2]: 17.6%; inhibition at 30 µM [3]: 15.1%; inhibition at 30 µM [4]: 21.6% |
| FC(F)(F)c1ccc(C[N+]23CCC(CC2)CC3)cc1 | > 100000 | > 100 | > 100 | 90.8 | 8.07 | – | 24.7 | inhibition at 10 µM [1]: 5.1%; inhibition at 10 µM [2]: 9.1%; inhibition at 30 µM [3]: 17.7%; inhibition at 30 µM [4]: 2.4% |
| OC1C[N+]2(Cc3ccc(-c4ccccc4)cc3)CCC1CC2 (stereo unspecified) | 1700 | 34 | 16.9 | 27.5 | 45.6 | – | 53 | – |
| c1cc(N2CCCC2)ccn1 | – | – | – | – | – | 49 | – | – |
| c1ccc(-c2ccc(C[N+]34CCC(CC3)CC4)cc2)cc1 | 2600 | 24.7 | 11.8 | 29.9 | 26.6 | – | 30.2 | – |
